Measurements as given in ChEMBL document CHEMBL3808349, “Antineoplastic Agents. 585. Isolation of Bridelia ferruginea Anticancer Podophyllotoxins and Synthesis of 4-Aza-podophyllotoxin Structural Modifications” (2016).
Converted amounts (≈) assume the structure as drawn.

Legend:
Type in all cases: functional
NCI-H460 = experiment: Growth inhibition of human NCI-H460 cells measured after 48 hrs by sulforhodamine B assay; conditions: NCI-H460, 48 h
Procedure, shortened: (§1)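 Cells were seeded in RPMI1640 with 5% fetal bovine serum and incubated 24 h before serial dilutions of sample were added. After 48 h exposure, cells were fixed with trichloroacetic acid and stained with sulforhodamine B, and optical density was read by plate reader.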

[1] = Growth inhibition of human KM20L2 cells measured after 48 hrs by sulforhodamine B assay; conditions: KM-20L2, 48 h; procedure, shortened: as §1
P388 = experiment: Growth inhibition of mouse P388 cells measured after 48 hrs by sulforhodamine B assay; conditions: P388, 48 h, read-out: ED50 (the source's name)
[2] = Growth inhibition of human BxPC3 cells measured after 48 hrs by sulforhodamine B assay; conditions: BXPC-3, 48 h; procedure, shortened: as §1
MCF7 = experiment: Growth inhibition of human MCF7 cells measured after 48 hrs by sulforhodamine B assay; conditions: MCF7, 48 h; procedure, shortened: as §1
[3] = Growth inhibition of human SF268 cells measured after 48 hrs by sulforhodamine B assay; conditions: SF-268, 48 h; procedure, shortened: as §1
[4] = Growth inhibition of human DU145 cells measured after 48 hrs by sulforhodamine B assay; conditions: DU-145, 48 h; procedure, shortened: as §1

COc1cc(-c2c3c(nc4cc5c(cc24)OCO5)COC3=O)cc(OC)c1OC
GI50 (NCI-H460): 2.8 µg/mL (≈ 7.08 µM)
GI50 [1]: 2.1 µg/mL (≈ 5.31 µM)
EC50 (P388): 3.6 µg/mL (≈ 9.11 µM)
GI50 [2]: 4.1 µg/mL (≈ 10.4 µM)
GI50 (MCF7): 3.4 µg/mL (≈ 8.6 µM)
GI50 [3]: 2.4 µg/mL (≈ 6.07 µM)
GI50 [4]: 2.4 µg/mL (≈ 6.07 µM)

COc1cc(C2C3=C(COC3=O)N(CCO)c3cc4c(cc32)OCO4)cc(OC)c1OC (centres undefined)
GI50 (NCI-H460): 0.58 µg/mL (≈ 1.31 µM)
GI50 [1]: 0.52 µg/mL (≈ 1.18 µM)
EC50 (P388): 2 µg/mL (≈ 4.53 µM)
GI50 [2]: 0.6 µg/mL (≈ 1.36 µM)
GI50 (MCF7): 0.37 µg/mL (≈ 0.838 µM)
GI50 [3]: 0.41 µg/mL (≈ 0.929 µM)
GI50 [4]: 1.3 µg/mL (≈ 2.94 µM)

COc1cc(C2C3=C(COC3=O)N(C3CCCC3)c3cc4c(cc32)OCO4)cc(OC)c1O (centres undefined)
GI50 (NCI-H460): 0.33 µg/mL (≈ 0.731 µM)
GI50 [1]: 2.1 µg/mL (≈ 4.65 µM)
GI50 [2]: 0.53 µg/mL (≈ 1.17 µM)
GI50 (MCF7): 0.32 µg/mL (≈ 0.709 µM)
GI50 [3]: 0.39 µg/mL (≈ 0.864 µM)
GI50 [4]: 0.41 µg/mL (≈ 0.908 µM)

COc1cc(C2C3=C(COC3=O)Nc3cc(OC)c(OC)c(OC)c32)cc(Br)c1OC (centres undefined)
GI50 (NCI-H460): 0.35 µg/mL (≈ 0.711 µM)
EC50 (P388): 0.11 µg/mL (≈ 0.223 µM)
GI50 [2]: 0.56 µg/mL (≈ 1.14 µM)
GI50 (MCF7): 0.12 µg/mL (≈ 0.244 µM)
GI50 [3]: 0.11 µg/mL (≈ 0.223 µM)
GI50 [4]: 0.42 µg/mL (≈ 0.853 µM)

COc1cc(C2C3=C(COC3=O)N(CCN3CCOCC3)c3cc4c(cc32)OCO4)cc(OC)c1OC (centres undefined)
GI50 (NCI-H460): 3 µg/mL (≈ 5.88 µM)
GI50 [1]: 2.5 µg/mL (≈ 4.9 µM)
EC50 (P388): 2.6 µg/mL (≈ 5.09 µM)
GI50 [2]: 3.5 µg/mL (≈ 6.86 µM)
GI50 (MCF7): 0.89 µg/mL (≈ 1.74 µM)
GI50 [3]: 2.6 µg/mL (≈ 5.09 µM)
GI50 [4]: 2 µg/mL (≈ 3.92 µM)

COc1cc(C2C3=C(COC3=O)N(CCCn3ccnc3)c3cc4c(cc32)OCO4)cc(OC)c1OC (centres undefined)
GI50 (NCI-H460): 3 µg/mL (≈ 5.93 µM)
GI50 [1]: 2.2 µg/mL (≈ 4.35 µM)
EC50 (P388): 2 µg/mL (≈ 3.96 µM)
GI50 [2]: 2.9 µg/mL (≈ 5.74 µM)
GI50 (MCF7): 0.64 µg/mL (≈ 1.27 µM)
GI50 [3]: 2.5 µg/mL (≈ 4.95 µM)
GI50 [4]: 2.1 µg/mL (≈ 4.15 µM)

COc1cc(C2C3=C(COC3=O)N(CCN3CCCCC3)c3cc4c(cc32)OCO4)cc(OC)c1OC (centres undefined)
GI50 (NCI-H460): > 10 µg/mL
GI50 [1]: > 10 µg/mL
EC50 (P388): 1.7 µg/mL (≈ 3.34 µM)
GI50 [2]: 4.4 µg/mL (≈ 8.65 µM)
GI50 (MCF7): > 10 µg/mL
GI50 [3]: > 10 µg/mL
GI50 [4]: > 10 µg/mL

COc1cc(C2C3=C(COC3=O)N(C)c3cc4c(cc32)OCO4)cc(OC)c1OC (centres undefined)
GI50 (NCI-H460): 0.032 µg/mL (≈ 0.0778 µM)
GI50 [1]: 0.032 µg/mL (≈ 0.0778 µM)
EC50 (P388): 0.027 µg/mL (≈ 0.0656 µM)
GI50 [2]: 0.049 µg/mL (≈ 0.119 µM)
GI50 (MCF7): 0.034 µg/mL (≈ 0.0826 µM)
GI50 [3]: 0.029 µg/mL (≈ 0.0705 µM)
GI50 [4]: 0.026 µg/mL (≈ 0.0632 µM)

COc1cc(C2C3=C(COC3=O)Nc3cc4c(cc32)OCO4)cc(OC)c1O (centres undefined)
GI50 (NCI-H460): 0.027 µg/mL (≈ 0.0704 µM)
GI50 [1]: 0.032 µg/mL (≈ 0.0835 µM)
EC50 (P388): 0.028 µg/mL (≈ 0.073 µM)
GI50 [2]: 0.028 µg/mL (≈ 0.073 µM)
GI50 (MCF7): 0.025 µg/mL (≈ 0.0652 µM)
GI50 [3]: 0.026 µg/mL (≈ 0.0678 µM)
GI50 [4]: 0.033 µg/mL (≈ 0.0861 µM)

COc1cc(C2C3=C(COC3=O)N(CCN(C)C)c3cc4c(cc32)OCO4)cc(OC)c1OC (centres undefined)
GI50 (NCI-H460): 1 µg/mL (≈ 2.13 µM)
GI50 [1]: 0.51 µg/mL (≈ 1.09 µM)
EC50 (P388): 0.18 µg/mL (≈ 0.384 µM)
GI50 [2]: 0.43 µg/mL (≈ 0.918 µM)
GI50 (MCF7): 0.29 µg/mL (≈ 0.619 µM)
GI50 [3]: 0.46 µg/mL (≈ 0.982 µM)
GI50 [4]: 2.5 µg/mL (≈ 5.34 µM)

COc1cc(C2C3=C(COC3=O)N(CCc3ccc(F)cc3)c3cc4c(cc32)OCO4)cc(OC)c1O (centres undefined)
GI50 (NCI-H460): 0.36 µg/mL (≈ 0.712 µM)
EC50 (P388): 0.21 µg/mL (≈ 0.415 µM)
GI50 [2]: 1.4 µg/mL (≈ 2.77 µM)
GI50 (MCF7): 0.34 µg/mL (≈ 0.673 µM)
GI50 [3]: 0.48 µg/mL (≈ 0.95 µM)
GI50 [4]: 0.38 µg/mL (≈ 0.752 µM)

COc1cc(C2C3=C(COC3=O)N(Cc3ccc(F)cc3)c3cc4c(cc32)OCO4)cc(OC)c1OC (centres undefined)
GI50 (NCI-H460): 0.031 µg/mL (≈ 0.0613 µM)
GI50 [1]: 0.033 µg/mL (≈ 0.0653 µM)
EC50 (P388): 1.9 µg/mL (≈ 3.76 µM)
GI50 [2]: 0.046 µg/mL (≈ 0.091 µM)
GI50 (MCF7): 0.037 µg/mL (≈ 0.0732 µM)
GI50 [3]: 0.03 µg/mL (≈ 0.0593 µM)
GI50 [4]: 0.047 µg/mL (≈ 0.093 µM)

COc1cc(C2C3=C(COC3=O)N(Cc3ccco3)c3cc4c(cc32)OCO4)cc(OC)c1O (centres undefined)
GI50 (NCI-H460): 0.24 µg/mL (≈ 0.518 µM)
EC50 (P388): 0.89 µg/mL (≈ 1.92 µM)
GI50 [2]: 1 µg/mL (≈ 2.16 µM)
GI50 (MCF7): 0.054 µg/mL (≈ 0.117 µM)
GI50 [3]: 0.061 µg/mL (≈ 0.132 µM)
GI50 [4]: 0.39 µg/mL (≈ 0.842 µM)

COc1cc(C2C3=C(COC3=O)N(C3CCCC3)c3cc4c(cc32)OCO4)cc(OC)c1OC (centres undefined)
GI50 (NCI-H460): 0.16 µg/mL (≈ 0.344 µM)
GI50 [1]: 0.12 µg/mL (≈ 0.258 µM)
GI50 [2]: 0.083 µg/mL (≈ 0.178 µM)
GI50 (MCF7): 0.045 µg/mL (≈ 0.0967 µM)
GI50 [3]: 0.062 µg/mL (≈ 0.133 µM)
GI50 [4]: 0.27 µg/mL (≈ 0.58 µM)

COc1cc(C2C3=C(COC3=O)N(CCc3ccc([N+](=O)[O-])cc3)c3cc4c(cc32)OCO4)cc(OC)c1OC (centres undefined)
GI50 (NCI-H460): 0.3 µg/mL (≈ 0.549 µM)
GI50 [1]: 0.26 µg/mL (≈ 0.476 µM)
GI50 [2]: 0.39 µg/mL (≈ 0.714 µM)
GI50 (MCF7): 0.08 µg/mL (≈ 0.146 µM)
GI50 [3]: 0.2 µg/mL (≈ 0.366 µM)
GI50 [4]: 0.3 µg/mL (≈ 0.549 µM)
